Test results as given in ChEMBL document CHEMBL1139384, “First Cdc7 kinase inhibitors: pyrrolopyridinones as potent and orally active antitumor agents. 2. Lead discovery” (J Med Chem, 2009).
pIC50: −log10 of the molar value. ≈ marks a conversion by molar mass, not a printed value.

What was measured:
[1] = target: Cell division cycle 7-related protein kinase (Homo sapiens, UniProt O00311); experiment: Inhibition of human Cdc7 assessed as inhibition of rate of phosphorylation of Mcm2 protein
A2780 = experiment: Antiproliferative activity against human A2780 cells after 72 hrs by luciferase based assay; type: functional, cell-based
[2] = Cmax in nu/nu mouse at 10 mg/kg, po administered as single dose; type: ADME, organism-based; design: dose 10 mg/kg, route oral; conditions: in vivo
Procedure, shortened: (§1)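 Single iv or oral dose in 5% dextrose to overnight-fasted animals. Nu/Nu mice: males, 3 per route, saphenous bleeds to 24 h. Han-Wistar rats: males, 3 per route, jugular bleeds to 24 h. Beagle dogs: 2 per sex, iv and po crossover 2 weeks apart, jugular bleeds to 48 h. Plasma by LC/MS/MS; noncompartmental parameters, AUC by linear trapezoid with extrapolation.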

[3] = Tmax in nu/nu mouse at 10 mg/kg, po administered as single dose; type: ADME, organism-based; design: dose 10 mg/kg, route oral; conditions: in vivo
Procedure, shortened: (§2)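 Overnight-fasted male Nu/Nu mice got a single 10 mg/kg dose in 5% dextrose, iv or po, three mice per route. Saphenous blood was drawn at 0.083 (iv) or 0.25 (po), 0.5, 1, 6 and 24 h. Plasma was assayed by LC/MS/MS and analysed noncompartmentally. Tmax is the observed peak time, Vss = CL·MRT, and F is the ratio of dose-normalized AUC∞ po/iv.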

[4] = Oral bioavailability in nu/nu mouse at 10 mg/kg administered as single dose; type: ADME, organism-based; conditions: in vivo; procedure, shortened: as §2
[5] = Half life in nu/nu mouse at 10 mg/kg, po administered as single dose; type: ADME, organism-based; design: dose 10 mg/kg, route oral; conditions: in vivo; procedure, shortened: as §1
[6] = Half life in nu/nu mouse at 10 mg/kg, iv administered as single dose; type: ADME, organism-based; design: dose 10 mg/kg, route intravenous; conditions: in vivo; procedure, shortened: as §1
[7] = AUC (0 to infinity) in nu/nu mouse at 10 mg/kg, iv administered as single dose; type: ADME, organism-based; design: dose 10 mg/kg, route intravenous, time infinity; conditions: plasma; procedure, shortened: as §1
[8] = Cmax in nu/nu mouse at 10 mg/kg, iv administered as single dose; type: ADME, organism-based; design: dose 10 mg/kg, route intravenous; conditions: in vivo; procedure, shortened: as §1
[9] = Volume of distribution at steady state in nu/nu mouse at 10 mg/kg, iv administered as single dose; type: ADME, organism-based; design: dose 10 mg/kg, route intravenous; conditions: in vivo, read-out: Vdss; procedure, shortened: as §2
[10] = Clearance in nu/nu mouse at 10 mg/kg, iv administered as single dose; type: ADME, organism-based; design: dose 10 mg/kg, route intravenous; conditions: in vivo; procedure, shortened: as §1
[11] = Solubility in pH 7.0 buffer
[12] = target: Cyclin-dependent kinase 9 (Homo sapiens, UniProt P50750); experiment: Inhibition of CDK9
Chain of Cyclin-dependent kinase 9 (P50750 whole entry): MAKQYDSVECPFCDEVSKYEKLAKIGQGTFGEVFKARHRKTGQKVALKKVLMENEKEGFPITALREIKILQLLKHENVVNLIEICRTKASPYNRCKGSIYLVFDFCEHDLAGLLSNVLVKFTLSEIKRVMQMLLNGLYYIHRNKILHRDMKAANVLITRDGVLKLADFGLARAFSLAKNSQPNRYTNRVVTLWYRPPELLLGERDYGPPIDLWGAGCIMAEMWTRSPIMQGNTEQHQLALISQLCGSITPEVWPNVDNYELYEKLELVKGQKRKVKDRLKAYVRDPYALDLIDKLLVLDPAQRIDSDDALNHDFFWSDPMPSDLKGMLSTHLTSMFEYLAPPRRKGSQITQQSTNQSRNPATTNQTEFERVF

[13] = Metabolic stability in human hepatocytes expressing CYP3A4 assessed as drug remaining after 1 hr; type: ADME, cell-based, Hepatocyte; conditions: read-out: Stability
[14] = AUC (0 to infinity) in nu/nu mouse at 10 mg/kg, po administered as single dose; type: ADME, organism-based; design: time infinity, dose 10 mg/kg, route oral; conditions: plasma; procedure, shortened: as §1
Hepatocyte = experiment: Metabolic stability in rat hepatocytes assessed as intrinsic clearance at 1 uM; type: cell-based; conditions: Liver

Chain of Cell division cycle 7-related protein kinase (O00311 whole entry): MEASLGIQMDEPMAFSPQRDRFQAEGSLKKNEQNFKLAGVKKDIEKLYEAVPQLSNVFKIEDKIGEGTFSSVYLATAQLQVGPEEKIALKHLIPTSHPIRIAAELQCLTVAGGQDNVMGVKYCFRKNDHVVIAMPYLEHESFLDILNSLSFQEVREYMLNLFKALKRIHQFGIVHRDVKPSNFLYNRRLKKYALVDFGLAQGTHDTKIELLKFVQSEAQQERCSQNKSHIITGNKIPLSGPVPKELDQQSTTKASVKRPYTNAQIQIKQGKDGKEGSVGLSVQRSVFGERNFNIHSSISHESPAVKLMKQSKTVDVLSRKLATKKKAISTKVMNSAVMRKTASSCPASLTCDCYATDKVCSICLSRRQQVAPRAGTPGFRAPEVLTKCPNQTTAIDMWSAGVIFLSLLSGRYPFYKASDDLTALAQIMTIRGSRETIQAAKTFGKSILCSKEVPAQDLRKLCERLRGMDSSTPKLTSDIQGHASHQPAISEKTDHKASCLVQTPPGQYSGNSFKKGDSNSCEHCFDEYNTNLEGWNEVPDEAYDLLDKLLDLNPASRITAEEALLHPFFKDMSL

| Compound | pIC50 [1] | pIC50 (A2780; Homo sapiens, A2780, 72 h) | also measured |
| --- | --- | --- | --- |
| Nc1nccc(-c2cc3c([nH]2)CC(C2CC2)NC3=O)n1 (stereo unspecified) | 7.96 | 5.96 |  |
| Nc1nccc(-c2cc3c([nH]2)C(C2CCC2)CNC3=O)n1 (stereo in doubt; 88) | 8.30 |  | pIC50 (A2780; a2780): 6.52 |
| Nc1nccc(-c2cc3c([nH]2)C(CCC(F)(F)F)CNC3=O)n1 (stereo in doubt; 93-2) [listing 1 of 2 here] | 7.96 |  | Cmax [2]: 800 nM; Tmax [3]: 19.8 min; bioavailability [4]: 31%; half-life [5]: 102 min; half-life [6]: 54 min; AUC(0-inf) [7]: 5.3 µM·h; Cmax [8]: 13.6 µM; Vd [9]: 1.5 L/kg; clearance [10]: 88.3 mL/min/kg; solubility [11]: 195 µM (≈ 63.4 µg/mL); pIC50 [12]: 6.40; remaining at 1 h [13]: 94%; AUC(0-inf) [14]: 1.7 µM·h; pIC50 (A2780; a2780): 6.52 |
| CC(C)C1Cc2[nH]c(-c3ccnc(N)n3)cc2C(=O)N1 (stereo unspecified) | 7.92 | 5.89 |  |
| Nc1nccc(-c2cc3c([nH]2)C(CCC(F)(F)F)CNC3=O)n1 (stereo in doubt; 93-2) [listing 2 of 2 here] |  |  | CL (mL.min-1.kg-1) (Hepatocyte): 8.33 |
| CC1Cc2[nH]c(-c3ccnc(N)n3)cc2C(=O)N1 (stereo unspecified) |  | 5.41 |  |
| Nc1nccc(-c2cc3c([nH]2)C(C2CCC2)CNC3=O)n1 (stereo in doubt; 88-1) | 7.96 |  | pIC50 [12]: 7.08; pIC50 (A2780; a2780): 5.89 |
| CC(C)C1CNC(=O)c2cc(-c3ccncc3)[nH]c21 (stereo unspecified) | 8.00 | 6.30 |  |
| Nc1nccc(-c2cc3c([nH]2)C(CCC(F)(F)F)CNC3=O)n1 (stereo in doubt; 93) | 8.00 |  | pIC50 (A2780; a2780): 6.30 |
| CC1CNC(=O)c2cc(-c3ccncc3)[nH]c21 (stereo unspecified) | 8.00 | 6.22 |  |
| CCC1CNC(=O)c2cc(-c3ccncc3)[nH]c21 (stereo unspecified) | 8.70 | 6.52 |  |
| Nc1nccc(-c2cc3c([nH]2)C[C@H](COCc2ccccc2)NC3=O)n1 | 7.28 | 5.52 |  |
| CC1CNC(=O)c2cc(-c3ccnc(N)n3)[nH]c21 (stereo unspecified) | 8.22 | 6.15 |  |
| CC(C)CC1Cc2[nH]c(-c3ccnc(N)n3)cc2C(=O)N1 (stereo unspecified) | 8.10 | 5.80 |  |
| CC(C)C1CNC(=O)c2cc(-c3ccnc(N)n3)[nH]c21 (stereo in doubt; 87) | 8.40 |  | pIC50 (A2780; a2780): 6.40 |
| CC(C)C1Cc2[nH]c(-c3ccncc3)cc2C(=O)N1 (stereo unspecified) | 8.22 | 6.05 |  |
| Nc1nccc(-c2cc3c([nH]2)CCNC3=O)n1 |  | 5.77 | pIC50 [12]: 7.54 |
| Nc1nccc(-c2cc3c([nH]2)C(CCOCc2ccccc2)CNC3=O)n1 (stereo unspecified) | 8.15 | 6.40 |  |
| Nc1nccc(-c2cc3c([nH]2)C(CCF)CNC3=O)n1 (stereo unspecified) | 8.52 | 6.22 |  |
| CC1(C)CNC(=O)c2cc(-c3ccncc3)[nH]c21 |  | 6.70 |  |
| CCC1CNC(=O)c2cc(-c3ccnc(N)n3)[nH]c21 (stereo in doubt; 86-1) |  |  | CL (mL.min-1.kg-1) (Hepatocyte): 5 |
| Nc1nccc(-c2cc3c([nH]2)C(CCO)CNC3=O)n1 (stereo unspecified) | 8.40 | 5.96 |  |
| CC1(C)Cc2[nH]c(-c3ccnc(N)n3)cc2C(=O)N1 | 7.19 | 5.74 |  |
